Source: PMC9476207 (ACS Omega, 2022)

Experiments:
Assay in all cases: NCI-60 single-dose antiproliferative screen
Assay type in all cases: cell-based
HS 578T = conditions: Homo sapiens, 48 h, read-out: growth percent
In short: (§1)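 NCI-60 protocol. Lines were grown in RPMI 1640 with 5% FBS and 2 mM L-glutamine, plated and incubated 24 h at 37 °C; time-zero plates were TCA-fixed. The test compound was dissolved in DMSO, diluted in medium with 50 μg/mL gentamicin and given once at a final 10^-5 M (DMSO control) for 48 h. Cells were fixed with cold TCA (1 h, 4 °C) and stained with 0.4% SRB in 1% acetic acid for 10 min. Dye was dissolved in 10 mM Trizma base and read at 515 nm. Growth percent was calculated from time-zero, test and control ODs.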

UACC-62 = conditions: Homo sapiens, UACC-62, 48 h, read-out: growth percent
In short: (§2)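 Cells grown in RPMI 1640 with 5% FBS and 2 mM L-glutamine, plated and held 24 h at 37 °C; time-zero plates TCA-fixed. DMSO stocks were diluted in gentamicin-containing medium to a final 10^-5 M, with a DMSO-only control. Exposure 48 h, 5% CO2. Adherent cells TCA-fixed 1 h at 4 °C, stained with 0.4% SRB, solubilised in 10 mM Trizma base, read at 515 nm. Growth percent derived from ODtzero, ODtest and ODctrl.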

NCI-H23 = conditions: Homo sapiens, NCI-H23, 48 h, read-out: growth percent
In short: as §1

COLO205 = conditions: Homo sapiens, COLO 205, 48 h, read-out: growth percent
In short: as §1

SF-268 = conditions: Homo sapiens, SF-268, 48 h, read-out: growth percent
In short: as §1

MDA-MB-435 = conditions: Homo sapiens, MDA-MB-435, 48 h, read-out: growth percent
In short: as §1

SN12C = conditions: Homo sapiens, 48 h, read-out: growth percent
In short: as §2

SW-620 = conditions: Homo sapiens, SW-620, 48 h, read-out: growth percent
In short: as §2

IGROV1 = conditions: Homo sapiens, IGROV-1, 48 h, read-out: growth percent
In short: as §1

NCI-H322M = conditions: Homo sapiens, 48 h, read-out: growth percent
In short: as §1

HOP-62 = conditions: Homo sapiens, HOP-62, 48 h, read-out: growth percent
In short: as §1

NCI-H226 = conditions: Homo sapiens, NCI-H226, 48 h, read-out: growth percent
In short: as §1

CCRF-CEM = conditions: Homo sapiens, 48 h, read-out: growth percent
In short: as §1

DU-145 = conditions: Homo sapiens, DU-145, 48 h, read-out: growth percent
In short: as §1

HCC-2998 = conditions: Homo sapiens, HCC 2998, 48 h, read-out: growth percent
In short: as §1

MCF-7 = conditions: Homo sapiens, MCF7, 48 h, read-out: growth percent
In short: as §1

SR = conditions: Homo sapiens, 48 h, read-out: growth percent
In short: as §2

RPMI-8226 = conditions: Homo sapiens, RPMI-8226, 48 h, read-out: growth percent
In short: as §1

NCI-H522 = conditions: Homo sapiens, NCI-H522, 48 h, read-out: growth percent
In short: as §1

SF-539 = conditions: Homo sapiens, SF-539, 48 h, read-out: growth percent
In short: as §2

CAKI-1 = conditions: Homo sapiens, CAKI-1, 48 h, read-out: growth percent
In short: as §1

MOLT-4 = conditions: Homo sapiens, MOLT-4, 48 h, read-out: growth percent
In short: as §1

KM12 = conditions: Homo sapiens, KM12, 48 h, read-out: growth percent
In short: as §1

NCI-H460 = conditions: Homo sapiens, NCI-H460, 48 h, read-out: growth percent
In short: as §1

SF-295 = conditions: Homo sapiens, SF-295, 48 h, read-out: growth percent
In short: as §1

RXF 393 = conditions: Homo sapiens, RXF 393, 48 h, read-out: growth percent
In short: as §1

SK-MEL-2 = conditions: Homo sapiens, SK-MEL-2, 48 h, read-out: growth percent
In short: as §2

T-47D = conditions: Homo sapiens, T47D, 48 h, read-out: growth percent
In short: as §2

SNB-19 = conditions: Homo sapiens, SNB-19, 48 h, read-out: growth percent
In short: as §2

HT29 = conditions: Homo sapiens, HT-29, 48 h, read-out: growth percent
In short: as §1

UO-31 = conditions: Homo sapiens, UO-31, 48 h, read-out: growth percent
In short: as §2

TK-10 = conditions: Homo sapiens, TK-10, 48 h, read-out: growth percent
In short: as §2

UACC-257 = conditions: Homo sapiens, UACC-257, 48 h, read-out: growth percent
In short: as §2

MDA-MB-468 = conditions: Homo sapiens, MDA-MB-468, 48 h, read-out: growth percent
In short: as §1

A549/ATCC = conditions: Homo sapiens, A549, 48 h, read-out: growth percent
In short: as §1

SK-OV-3 = conditions: Homo sapiens, SK-OV-3, 48 h, read-out: growth percent
In short: as §2

SMILES	activity at 10 µM (HS 578T) [%]	activity at 10 µM (UACC-62) [%]	activity at 10 µM (NCI-H23) [%]	activity at 10 µM (COLO205) [%]	activity at 10 µM (SF-268) [%]	activity at 10 µM (MDA-MB-435) [%]	activity at 10 µM (SN12C) [%]	activity at 10 µM (SW-620) [%]	activity at 10 µM (IGROV1) [%]	activity at 10 µM (NCI-H322M) [%]	activity at 10 µM (HOP-62) [%]	activity at 10 µM (NCI-H226) [%]	activity at 10 µM (CCRF-CEM) [%]	activity at 10 µM (DU-145) [%]	activity at 10 µM (HCC-2998) [%]	activity at 10 µM (MCF-7) [%]	activity at 10 µM (SR) [%]	activity at 10 µM (RPMI-8226) [%]	activity at 10 µM (NCI-H522) [%]	activity at 10 µM (SF-539) [%]	further results
COc1cc(CNC(=O)CCCC/C=C/C(C)C)ccc1OCc1cn(-c2ccc(Cl)cc2)nn1 [14a, (E)-N-(4-((1-(4-Chlorophenyl)-1H-1,2,3-triazol-4-yl)methoxy)-3-methoxybenzyl)-8-methylnon-6-enamide]	90.3	67.8	78.7	108	84	99.3	80.2	88.7	93.4	92.2	84	70.4	72.4	98.9	113	84.9	73.5	60.8	65.7	87.1	activity at 10 µM (CAKI-1): 89%; activity at 10 µM (MOLT-4): 82%; activity at 10 µM (KM12): 95.6%; activity at 10 µM (NCI-H460): 79.9%; activity at 10 µM (SF-295): 88.3%; activity at 10 µM (RXF 393): 98%; activity at 10 µM (SK-MEL-2): 102%; activity at 10 µM (T-47D): 71%; activity at 10 µM (SNB-19): 87.7%; activity at 10 µM (HT29): 88.4%; activity at 10 µM (UO-31): 76.6%; activity at 10 µM (TK-10): 99.3%; activity at 10 µM (UACC-257): 91.6%; activity at 10 µM (MDA-MB-468): 64.9%; activity at 10 µM (A549/ATCC): 85.3%; activity at 10 µM (SK-OV-3): 91.6%
COc1cc(CNC(=O)CCCC/C=C/C(C)C)ccc1OCc1cn(-c2cccc(Cl)c2)nn1 [14b, (E)-N-(4-((1-(3-Chlorophenyl)-1H-1,2,3-triazol-4-yl)methoxy)-3-methoxybenzyl)-8-methylnon-6-enamide]	74.8	75	87.2	102	82.5	98.6	84.2	92.8	79.9	86.2	71.5	86.5	87.3	95.9	104	86.9	85.6	86.3	69.2	82	activity at 10 µM (CAKI-1): 79.6%; activity at 10 µM (MOLT-4): 92.8%; activity at 10 µM (KM12): 98.6%; activity at 10 µM (NCI-H460): 84.1%; activity at 10 µM (SF-295): 90.5%; activity at 10 µM (RXF 393): 91%; activity at 10 µM (SK-MEL-2): 86.7%; activity at 10 µM (T-47D): 81.1%; activity at 10 µM (SNB-19): 60%; activity at 10 µM (HT29): 99.2%; activity at 10 µM (UO-31): 72.2%; activity at 10 µM (TK-10): 106%; activity at 10 µM (UACC-257): 90.1%; activity at 10 µM (MDA-MB-468): 74.7%; activity at 10 µM (A549/ATCC): 82.9%; activity at 10 µM (SK-OV-3): 78.8%
COc1cc(CNC(=O)CCCC/C=C/C(C)C)ccc1OCc1cn(-c2ccccc2Cl)nn1 [14c, (E)-N-(4-((1-(2-Chlorophenyl)-1H-1,2,3-triazol-4-yl)methoxy)-3-methoxybenzyl)-8-methylnon-6-enamide]	97.2	73.3	93.6	106	87.8	103	94.5	100	98.8	89.4	82	81.8	87.9	99.2	110	97.2	68.5	75.5	64.5	104	activity at 10 µM (CAKI-1): 93.4%; activity at 10 µM (MOLT-4): 81%; activity at 10 µM (KM12): 97.7%; activity at 10 µM (NCI-H460): 101%; activity at 10 µM (SF-295): 99.4%; activity at 10 µM (RXF 393): 105%; activity at 10 µM (SK-MEL-2): 91%; activity at 10 µM (T-47D): 74.3%; activity at 10 µM (SNB-19): 89.7%; activity at 10 µM (HT29): 98.2%; activity at 10 µM (UO-31): 75.2%; activity at 10 µM (TK-10): 94.6%; activity at 10 µM (UACC-257): 87.9%; activity at 10 µM (MDA-MB-468): 88.2%; activity at 10 µM (A549/ATCC): 84.3%; activity at 10 µM (SK-OV-3): 91.3%
COc1cc(CNC(=O)CCCC/C=C/C(C)C)ccc1OCc1cn(-c2ccc(Cl)c(Cl)c2)nn1 [14d, (E)-N-(4-((1-(3,4-Dichlorophenyl)-1H-1,2,3-triazol-4-yl)methoxy)-3-methoxybenzyl)-8-methylnon-6-enamide]	84	75.6	93.2	111	93.3	94.2	113	96.1	104	93.2	90.4	76.6	84.7	86.5	98.1	95.3	78.9	78.1	69.3	96.1	activity at 10 µM (CAKI-1): 58.3%; activity at 10 µM (MOLT-4): 86.4%; activity at 10 µM (KM12): 100%; activity at 10 µM (NCI-H460): 101%; activity at 10 µM (SF-295): 94.6%; activity at 10 µM (RXF 393): 101%; activity at 10 µM (SK-MEL-2): 108%; activity at 10 µM (T-47D): 87%; activity at 10 µM (SNB-19): 87.3%; activity at 10 µM (HT29): 99.4%; activity at 10 µM (UO-31): 103%; activity at 10 µM (TK-10): 88.6%; activity at 10 µM (UACC-257): 89.2%; activity at 10 µM (MDA-MB-468): 71.6%; activity at 10 µM (A549/ATCC): 85.9%; activity at 10 µM (SK-OV-3): 97.2%
